The source of these data is paper PMC6559718 (Journal of biomolecular screening, 2016).

The test system of data set [1] is yeast strain expressing hANT1. In words: microbe, parasite or virus in culture. To be noted: Saccharomyces cerevisiae, read-out: Activity hANT1 IC50. The data set is classed as cell-based.
The subject of data set [2] is yeast strain expressing hANT2. In words: microbe, parasite or virus in culture. Particulars: Saccharomyces cerevisiae, read-out: Activity hANT2 IC50. The data set is classed as cell-based.
Data set [3] deals with yeast strain expressing hANT3. In words: microbe, parasite or virus in culture. Format: cell-based. To be noted: Saccharomyces cerevisiae, read-out: Activity hANT3 IC50.
The subject of data set [4] is yeast strain expressing hANT4. In words: microbe, parasite or virus in culture. The data set is classed as cell-based. Particulars: Saccharomyces cerevisiae, read-out: Activity hANT4 IC50.
In data set [5] the target is T1, human ANT1 (Homo sapiens, UniProt P12235).
T1 sequence (P12235 1-298): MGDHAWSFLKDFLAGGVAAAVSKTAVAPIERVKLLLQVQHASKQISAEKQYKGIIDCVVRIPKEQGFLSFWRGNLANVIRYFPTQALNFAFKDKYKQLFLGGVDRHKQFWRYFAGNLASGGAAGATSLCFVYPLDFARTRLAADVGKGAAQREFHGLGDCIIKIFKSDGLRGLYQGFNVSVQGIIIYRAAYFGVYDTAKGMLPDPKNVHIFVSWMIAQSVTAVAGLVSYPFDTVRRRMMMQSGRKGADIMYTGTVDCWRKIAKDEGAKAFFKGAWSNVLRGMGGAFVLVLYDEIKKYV
In words: ADP/ATP exchange with isolated yeast mitochondria expressing hANT1. The data set is classed as biochemical.

Data set [6] deals with T2, human ANT2 (Homo sapiens, UniProt P05141).
T2 sequence (P05141 1-298): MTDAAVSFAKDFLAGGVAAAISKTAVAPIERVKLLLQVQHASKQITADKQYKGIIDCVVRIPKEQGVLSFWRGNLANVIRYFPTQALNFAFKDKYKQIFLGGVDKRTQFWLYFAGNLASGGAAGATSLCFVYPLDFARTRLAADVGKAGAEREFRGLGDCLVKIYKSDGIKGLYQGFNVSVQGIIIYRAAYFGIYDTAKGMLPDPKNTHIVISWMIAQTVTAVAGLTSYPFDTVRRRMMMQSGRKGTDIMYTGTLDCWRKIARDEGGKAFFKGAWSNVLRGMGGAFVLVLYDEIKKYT
Description: ADP/ATP exchange with isolated yeast mitochondria expressing hANT2. Format: biochemical.

The target of data set [7] is T3, human ANT3 (Homo sapiens, UniProt P12236).
T3 sequence (P12236 1-298): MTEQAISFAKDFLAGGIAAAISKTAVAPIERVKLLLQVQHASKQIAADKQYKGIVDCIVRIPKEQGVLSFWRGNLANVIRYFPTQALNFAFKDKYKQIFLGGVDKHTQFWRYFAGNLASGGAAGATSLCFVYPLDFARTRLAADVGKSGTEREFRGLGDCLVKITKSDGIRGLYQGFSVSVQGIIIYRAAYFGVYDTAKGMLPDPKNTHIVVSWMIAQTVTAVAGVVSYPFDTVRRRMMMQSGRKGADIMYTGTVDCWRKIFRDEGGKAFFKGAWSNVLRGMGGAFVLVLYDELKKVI
Description: ADP/ATP exchange with isolated yeast mitochondria expressing hANT3. The data set is classed as biochemical.

For data set [8], the target named is T4, human ANT4 (Homo sapiens, UniProt Q9H0C2).
T4 sequence (Q9H0C2 1-315): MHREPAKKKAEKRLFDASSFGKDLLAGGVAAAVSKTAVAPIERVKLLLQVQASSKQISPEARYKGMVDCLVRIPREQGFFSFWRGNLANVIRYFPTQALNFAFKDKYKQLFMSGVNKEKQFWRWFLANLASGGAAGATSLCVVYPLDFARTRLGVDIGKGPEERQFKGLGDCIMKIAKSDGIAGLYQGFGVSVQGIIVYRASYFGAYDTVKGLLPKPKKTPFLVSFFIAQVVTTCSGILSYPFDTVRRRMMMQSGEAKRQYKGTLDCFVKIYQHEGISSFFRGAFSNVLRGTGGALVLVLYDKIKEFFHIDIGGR
In words: ADP/ATP exchange with isolated yeast mitochondria expressing hANT4. Format: biochemical.

Data set [9] concerns the target T1, human ANT1. In words: ADP/ATP exchange with Lactococcus lactis expressing hANT1. The data set is classed as biochemical.
In data set [10] the target is T2, human ANT2. Description: ADP/ATP exchange with Lactococcus lactis expressing hANT2. Format: biochemical.
Data set [11] deals with T3, human ANT3. In words: ADP/ATP exchange with Lactococcus lactis expressing hANT3. Format: biochemical.
Data set [12] concerns HCT116 cells. In words: Oxygen consumption rate in HCT116 cells. Format: cell-based, human. To be noted: after ADP addition, leelamine 50 pM as printed. The essentials:
(§1)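 Cells were kept in RPMI1640 with 10% FBS, plated at 20,000/well, and incubated overnight at 37 °C in 5% CO2. Before the assay, medium was replaced with MAS buffer (mannitol/sucrose/KH2PO4/MgCl2/HEPES/EGTA, 0.2% fatty-acid-free BSA, pH 7.4) plus 10 mM pyruvate and […]. Sequential injections were atpenin A5, 3.5 mM ADP, plasma membrane permeabilizer, then test compound or cATR control. OCR was read on an extracellular flux analyzer.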

The subject of data set [13] is MiaPaCa-2 cells. In words: Oxygen consumption rate in MiaPaCa-2 cells. The data set is classed as cell-based, human. To be noted: after ADP addition, leelamine 50 pM as printed. The essentials:
as §1

Data set [14] concerns human ANT isoforms. In words: ADP/ATP exchange in L. lactis, human ANT isoforms. To be noted: single-concentration test of compounds selected from the yeast growth assay. The data set is classed as biochemical.
Data set [15] can be described thus: in vitro. Particulars: Saccharomyces cerevisiae.
Data set [16] is described as follows: in vitro. To be noted: Saccharomyces cerevisiae. This is another data set of the same source.
Data set [17] is described as follows: in vitro. To be noted: Saccharomyces cerevisiae. This is another data set of the same source.
Data set [18] in a line: in vitro. Particulars: Saccharomyces cerevisiae. This is another data set of the same source.

Bounds are passed on as bounds.

For `Cc1cc(C(C#N)c2ccc(Cl)cc2)c(Cl)cc1NC(=O)c1cc(I)cc(I)c1O` (stereo not shown) [Closantel], the half-inhibitory concentration (IC50) in [1] was 4.7 ± 0.8 µM; in [2], 6.1 ± 2.4 µM; in data set [3], 6.3 ± 2.3 µM; in data set [4], 9.6 ± 8.7 µM; in [5], 52 ± 15 µM; in data set [6], 92 ± 32 µM. The IC50 in [7] was 100 ± 32 µM; in data set [8], 64 ± 25 µM; in data set [9], 15 ± 2.8 µM; in data set [10] it was 24 ± 4.2 µM; in data set [11], 47 ± 11 µM; in data set [15], over 100 µM. The IC50 in data set [16], in [17] and in data set [18] was over 100 µM in each case. The “selectivity for hANT1 over hANT3” value in [9] (L. lactis assay) is ~ 3 fold. In addition, the results for the “oxygen consumption rate (OCR)” value in data set [12] and in data set [13] were “inhibited OCR” and “Neither CD437 nor closantel produced an appreciable level of reduction of OCR”, respectively. Moreover, the “inhibition of [3H]ADP uptake by L. lactis” value in data set [14] is recorded as “inhibited”.
